# Measured values from different studies.
# Compare with care: the assays were run in different laboratories.
SMILES,target or system,assay,system,setting,quantity,result
C=CC(=O)NC1CCN(c2ncc3ncnc(Nc4ccc(Oc5ccc6c(c5)ncn6C)c(C)c4)c3n2)CC1,NCI-H520,cell growth or viability,,,EC50,706 nM
O/N=c1\cc2n(-c3ccc(Cl)cc3)c3ccccc3nc-2cc1Nc1ccc(Cl)cc1,Mycobacterium avium,microbial growth,ATCC700898,,MIC,1.88 µM
CN(Cc1ccc(C2(C(F)(F)F)CC2)cc1)Cc1cccc2ccccc12,Trichophyton rubrum,"microbial growth, disc diffusion",ATCC28188,"0.256 µg/mL, 6 days",inhibition zone,≥ 55 mm
CCOC(=O)CNC(=O)CO/N=c1\cc2n(-c3ccc(Cl)cc3)c3ccccc3nc-2cc1Nc1ccc(Cl)cc1,Mycobacterium avium,microbial growth,ATCC700898,,MIC,1.88 µM
NCC[C@H](O)C(=O)N[C@@H]1C[C@H](N)[C@@H](O[C@H]2O[C@H](CN)[C@@H](O)[C@H](O)[C@H]2O)[C@H](O)[C@H]1O[C@H]1O[C@H](CO)[C@@H](O)[C@H](N)[C@H]1O,Mycobacterium avium,"microbial growth, resazurin",,,MIC,1.7 µg/mL
CO/N=c1\cc2n(-c3ccc(Cl)cc3)c3ccccc3nc-2cc1Nc1ccc(Cl)cc1,Mycobacterium avium,microbial growth,,clinical isolate,MIC,> 30 µM
CN(Cc1ccc(C(C)(C)C)cc1)Cc1cccc2ccccc12,Trichophyton rubrum,"microbial growth, disc diffusion",ATCC28188,"0.064 µg/mL, 6 days",inhibition zone,≥ 55 mm
O=C(c1ccc(Oc2cccc(-c3ccccc3)c2)c([N+](=O)[O-])c1)C(Cl)Cl,NCI-H1975,"cell growth or viability, MTT",,2.5 µM,inhibition,98.1%
Nc1nc(N)c(OCCCOc2ccccc2CCC(=O)O)c(C2CCNCC2)n1,Mycobacterium avium,"microbial growth, resazurin",,,MIC,6.2 µg/mL
O=C(c1ccc(Oc2ccc3cc(Br)ccc3c2Cl)c([N+](=O)[O-])c1)C(Cl)Cl,NCI-H1975,"cell growth or viability, MTT",,2.5 µM,inhibition,85.4%
NCCCc1nc(N)nc(N)c1OCCCOc1ccccc1CCC(=O)O,Mycobacterium avium,"microbial growth, resazurin",,,MIC,12.9 µg/mL
COc1cccc2c1C(=O)c1c(O)c3c(c(O)c1C2=O)C[C@@](O)(C(=O)CO)C[C@@H]3O[C@H]1C[C@H](N)[C@H](O)[C@H](C)O1,NCI-H1975,"cell growth or viability, MTT",,72 h,IC50,340 nM
O=C(CO/N=c1\cc2n(-c3ccc(Cl)cc3)c3ccccc3nc-2cc1Nc1ccc(Cl)cc1)NCc1ccc(C(F)(F)F)cc1,Mycobacterium avium,microbial growth,ATCC700898,,MIC,> 30 µM
CC(=O)c1ccc(Oc2ccc(C(=O)C(Cl)Cl)cc2[N+](=O)[O-])cc1,NCI-H1975,"cell growth or viability, MTT",,2.5 µM,inhibition,85.2%
O=C(O)CO/N=c1\cc2n(-c3ccc(Cl)cc3)c3ccccc3nc-2cc1Nc1ccc(Cl)cc1,Mycobacterium avium,microbial growth,ATCC700898,,MIC,0.94 µM
O=C(c1ccc(Oc2ccc(-c3ccccc3)cc2)c([N+](=O)[O-])c1)C(Cl)Cl,NCI-H1975,"cell growth or viability, MTT",,2.5 µM,inhibition,85.2%
C[C@H](NC(=O)CO/N=c1\cc2n(-c3ccc(Cl)cc3)c3ccccc3nc-2cc1Nc1ccc(Cl)cc1)C(=O)OC(C)(C)C,Mycobacterium avium,microbial growth,,clinical isolate,MIC,> 30 µM
CCCCCc1nc(N)nc(N)c1OCCCOc1ccccc1CCC(=O)O,Mycobacterium avium,"microbial growth, resazurin",,,MIC,0.6 µg/mL
N#Cc1ccc(Oc2ccc(C(=O)C(Cl)Cl)cc2[N+](=O)[O-])cc1,NCI-H1975,"cell growth or viability, MTT",,2.5 µM,inhibition,96.8%
